Measured values published in ChEMBL document CHEMBL3861962 (Eur J Med Chem, 2016).
One block for each compound: values may come before it. Where a SMILES comes first, the peptide text is derived from it. [ ]: non-standard residue; d: D form.

Legend:
[1] = target: T1, Endothelin receptor type B (Homo sapiens) (UniProt P24530); assay: (§1) Antagonist activity at ETB receptor in human BSMC assessed as inhibition of endothelin-1 or 3-mediated Ca2+ mobilization preincubated for 5 mins followed by endothelin-1 or 3 addition by fura-2/AM dye-based spectrofluorimetric method; assay type: functional
T1 sequence (whole entry): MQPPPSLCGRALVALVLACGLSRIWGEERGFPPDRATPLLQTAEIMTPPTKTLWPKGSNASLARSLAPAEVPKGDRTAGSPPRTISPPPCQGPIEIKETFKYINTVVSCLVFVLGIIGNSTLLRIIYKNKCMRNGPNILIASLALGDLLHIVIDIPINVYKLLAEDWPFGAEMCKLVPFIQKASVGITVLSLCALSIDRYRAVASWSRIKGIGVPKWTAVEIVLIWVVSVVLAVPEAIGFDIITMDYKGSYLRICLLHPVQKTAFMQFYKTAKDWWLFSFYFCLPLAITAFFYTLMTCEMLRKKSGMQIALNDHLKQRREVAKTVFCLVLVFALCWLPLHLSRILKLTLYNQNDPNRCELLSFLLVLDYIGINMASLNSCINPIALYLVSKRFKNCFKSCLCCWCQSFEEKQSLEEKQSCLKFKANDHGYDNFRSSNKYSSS

[2] = target: T2, Endothelin receptor type B (Homo sapiens, UniProt P24530); assay: as §1; assay type: functional
T2 sequence (P24530 whole entry): T1 sequence (whole entry)

Cytochrome P450 3A4 [3] = target: T3, Cytochrome P450 3A4 (Homo sapiens, UniProt P08684); assay: Drug level assessed as human recombinant CYP3A4-mediated compound formation treated with bosentan at 5 uM in presence of NADPH after 30 mins by LC-MS/MS analysis; assay type: ADME; details: recombinant enzyme, 0.5 h
T3 sequence (P08684 whole entry): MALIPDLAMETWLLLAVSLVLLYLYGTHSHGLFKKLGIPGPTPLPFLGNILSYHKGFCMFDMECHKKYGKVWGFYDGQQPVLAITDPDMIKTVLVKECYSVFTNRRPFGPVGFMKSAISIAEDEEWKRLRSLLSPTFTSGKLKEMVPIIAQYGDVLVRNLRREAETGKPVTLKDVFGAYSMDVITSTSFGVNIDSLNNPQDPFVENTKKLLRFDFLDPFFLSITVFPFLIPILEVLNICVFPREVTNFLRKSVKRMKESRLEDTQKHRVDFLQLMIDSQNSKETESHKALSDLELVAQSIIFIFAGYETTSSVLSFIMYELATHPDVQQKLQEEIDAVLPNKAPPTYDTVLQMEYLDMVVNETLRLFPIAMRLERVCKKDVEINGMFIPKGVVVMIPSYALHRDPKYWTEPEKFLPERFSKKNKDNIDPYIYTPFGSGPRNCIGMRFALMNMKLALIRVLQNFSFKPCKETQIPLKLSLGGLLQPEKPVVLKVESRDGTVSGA
Procedure, shortened: (§2)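 Substrate at 5 μM final in 100 mM potassium phosphate, pH 7.4, incubated with human liver microsomes or baculovirus-expressed recombinant CYP3A4, 2D6 or 2C9. Reaction started with 1 mM NADPH and run 0, 15 and 30 min at 37 °C. Stopped with ice-cold acetonitrile containing labetalol internal standard, then centrifuged. Supernatant analysed by LC-MS/MS on a C18 column at 40 °C. Blank was enzyme without substrate.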

[4] = Drug level in human liver microsomes treated with bosentan at 5 uM in presence of NADPH after 30 mins by LC-MS/MS analysis; assay type: ADME; details: 0.5 h; procedure, shortened: as §2
Cytochrome P450 2C9 [5] = target: T4, Cytochrome P450 2C9 (Homo sapiens, UniProt P11712); assay: Drug level assessed as human recombinant CYP2C9-mediated compound formation treated with bosentan at 5 uM in presence of NADPH after 30 mins by LC-MS/MS analysis; assay type: ADME; details: recombinant enzyme, 0.5 h; procedure, shortened: as §2
T4 sequence (P11712 whole entry): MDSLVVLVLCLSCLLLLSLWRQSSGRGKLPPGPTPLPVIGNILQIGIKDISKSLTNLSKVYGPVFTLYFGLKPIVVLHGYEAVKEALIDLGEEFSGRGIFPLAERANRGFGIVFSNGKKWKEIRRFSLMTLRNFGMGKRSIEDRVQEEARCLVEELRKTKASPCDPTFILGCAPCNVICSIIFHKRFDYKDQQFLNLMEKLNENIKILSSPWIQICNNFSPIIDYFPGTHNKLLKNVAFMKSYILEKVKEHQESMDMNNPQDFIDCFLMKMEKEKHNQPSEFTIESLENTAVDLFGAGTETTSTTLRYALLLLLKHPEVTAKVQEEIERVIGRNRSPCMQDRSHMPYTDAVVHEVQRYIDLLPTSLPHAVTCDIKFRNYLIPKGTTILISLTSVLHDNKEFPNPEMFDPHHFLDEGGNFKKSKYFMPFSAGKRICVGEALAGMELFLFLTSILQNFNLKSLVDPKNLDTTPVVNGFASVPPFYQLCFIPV

[6] = Retention time of the compound; assay type: physicochemical
Endothelin-1 receptor = target: T5, Endothelin-1 receptor (Homo sapiens, UniProt P25101); assay: Antagonist activity at ETA receptor in human SKNMC cells assessed as inhibition of endothelin-1-mediated Ca2+ mobilization by fura-2/AM dye-based spectrofluorimetric method
T5 sequence (P25101 whole entry): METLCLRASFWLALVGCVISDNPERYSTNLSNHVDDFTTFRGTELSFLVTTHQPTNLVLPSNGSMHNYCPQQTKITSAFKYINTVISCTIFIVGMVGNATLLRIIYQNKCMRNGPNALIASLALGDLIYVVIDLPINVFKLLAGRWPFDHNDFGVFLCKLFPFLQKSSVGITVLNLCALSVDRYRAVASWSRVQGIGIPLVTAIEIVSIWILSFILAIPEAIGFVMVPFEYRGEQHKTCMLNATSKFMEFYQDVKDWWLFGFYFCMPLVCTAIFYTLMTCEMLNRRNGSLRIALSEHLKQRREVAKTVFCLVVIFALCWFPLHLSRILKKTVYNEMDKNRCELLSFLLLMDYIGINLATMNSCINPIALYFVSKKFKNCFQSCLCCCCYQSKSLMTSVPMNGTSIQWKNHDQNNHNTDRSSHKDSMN

[7] = Metabolic stability in human liver microsomes assessed as parent compound remaining at 5 uM in presence of NADPH after 30 mins by LC-MS/MS analysis; assay type: ADME; details: read-out: Stability
Procedure, shortened: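 Pooled human liver microsomes in 100 mM potassium phosphate, pH 7.4, with test compound at 5 μM final. Reaction started with 1 mM NADPH (final) and run at 37 °C in a shaking water bath for 0, 15 and 30 min. Stopped with an equal volume of ice-cold acetonitrile containing 0.6 μM labetalol as internal standard. Protein was spun out and the supernatant analysed by LC-MS/MS. Blank had no compound.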

Cytochrome P450 3A4 [8] = target: T3, Cytochrome P450 3A4; assay: Drug metabolism assessed as human recombinant CYP3A4-mediated metabolite formation by measuring parent compound remaining at 5 uM in presence of NADPH after 30 mins by LC-MS/MS analysis; assay type: ADME; details: recombinant enzyme, 0.5 h; procedure, shortened: as §2
Cytochrome P450 2C9 [9] = target: T4, Cytochrome P450 2C9; assay: Drug metabolism assessed as human recombinant CYP2C9-mediated metabolite formation by measuring parent compound remaining at 5 uM in presence of NADPH after 30 mins by LC-MS/MS analysis; assay type: ADME; details: recombinant enzyme, 0.5 h; procedure, shortened: as §2
[10] = Drug metabolism in human liver microsomes assessed as formation of 4-(1-hydroxy-2-methylpropan-2-yl)-N-(6-(2-hydroxyethoxy)-5-(2-methoxyphenoxy)-2,2'-bipyrimidin-4-yl)benzenesulfonamide at 5 uM in presence of NADPH after 30 mins by LC-MS/MS analysis; assay type: ADME; details: 0.5 h; procedure, shortened: as §2
[11] = Drug metabolism in human liver microsomes assessed as formation of 4-tert-butyl-N-(6-(2-hydroxyethoxy)-5-(2-hydroxyphenoxy)-2,2'-bipyrimidin-4-yl)benzenesulfonamide at 5 uM in presence of NADPH after 30 mins by LC-MS/MS analysis; assay type: ADME; details: 0.5 h; procedure, shortened: as §2
[12] = Drug metabolism in human liver microsomes assessed as formation of 4-(1-hydroxy-2-methylpropan-2-yl)-N-(6-(2-hydroxyethoxy)-5-(2-hydroxyphenoxy)-2,2'-bipyrimidin-4-yl)benzenesulfonamide at 5 uM in presence of NADPH after 30 mins by LC-MS/MS analysis; assay type: ADME; details: 0.5 h; procedure, shortened: as §2
Cytochrome P450 3A4 [13] = target: T3, Cytochrome P450 3A4; assay: Drug metabolism assessed as human recombinant CYP3A4-mediated formation of 4-(1-hydroxy-2-methylpropan-2-yl)-N-(6-(2-hydroxyethoxy)-5-(2-methoxyphenoxy)-2,2'-bipyrimidin-4-yl)benzenesulfonamide at 5 uM in presence of NADPH after 30 mins by LC-MS/MS analysis; assay type: ADME; details: recombinant enzyme, 0.5 h; procedure, shortened: as §2
Cytochrome P450 3A4 [14] = target: T3, Cytochrome P450 3A4; assay: Drug metabolism assessed as human recombinant CYP3A4-mediated formation of 4-tert-butyl-N-(6-(2-hydroxyethoxy)-5-(2-hydroxyphenoxy)-2,2'-bipyrimidin-4-yl)benzenesulfonamide at 5 uM in presence of NADPH after 30 mins by LC-MS/MS analysis; assay type: ADME; details: recombinant enzyme, 0.5 h; procedure, shortened: as §2
Cytochrome P450 3A4 [15] = target: T3, Cytochrome P450 3A4; assay: Drug metabolism assessed as human recombinant CYP3A4-mediated formation of 4-(1-hydroxy-2-methylpropan-2-yl)-N-(6-(2-hydroxyethoxy)-5-(2-hydroxyphenoxy)-2,2'-bipyrimidin-4-yl)benzenesulfonamide at 5 uM in presence of NADPH after 30 mins by LC-MS/MS analysis; assay type: ADME; details: recombinant enzyme, 0.5 h; procedure, shortened: as §2
Cytochrome P450 2C9 [16] = target: T4, Cytochrome P450 2C9; assay: Drug metabolism assessed as human recombinant CYP2C9-mediated formation of 4-(1-hydroxy-2-methylpropan-2-yl)-N-(6-(2-hydroxyethoxy)-5-(2-methoxyphenoxy)-2,2'-bipyrimidin-4-yl)benzenesulfonamide at 5 uM in presence of NADPH after 30 mins by LC-MS/MS analysis; assay type: ADME; details: recombinant enzyme, 0.5 h; procedure, shortened: as §2
Cytochrome P450 2D6 = Cytochrome P450 2D6 (Homo sapiens, UniProt P10635); assay: Drug metabolism assessed as human recombinant CYP2D6-mediated metabolite formation by measuring parent compound remaining at 5 uM in presence of NADPH after 30 mins by LC-MS/MS analysis; assay type: ADME; details: recombinant enzyme, 0.5 h; procedure, shortened: as §2
Sequence of Cytochrome P450 2D6 (P10635 whole entry): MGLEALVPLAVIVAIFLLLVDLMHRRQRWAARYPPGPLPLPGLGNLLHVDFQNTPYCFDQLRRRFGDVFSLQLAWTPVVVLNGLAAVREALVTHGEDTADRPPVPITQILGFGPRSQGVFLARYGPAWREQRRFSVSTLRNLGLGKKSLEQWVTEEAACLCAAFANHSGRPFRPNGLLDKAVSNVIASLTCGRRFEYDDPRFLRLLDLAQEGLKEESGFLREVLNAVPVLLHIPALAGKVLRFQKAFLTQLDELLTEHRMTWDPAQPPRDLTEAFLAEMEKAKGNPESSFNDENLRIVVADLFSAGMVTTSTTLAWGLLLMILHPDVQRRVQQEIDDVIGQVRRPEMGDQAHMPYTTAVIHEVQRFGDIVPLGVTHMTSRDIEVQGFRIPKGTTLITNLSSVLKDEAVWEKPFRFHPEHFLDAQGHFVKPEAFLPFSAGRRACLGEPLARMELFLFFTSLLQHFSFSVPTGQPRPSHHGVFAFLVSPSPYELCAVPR

[17] = Cytotoxicity against CHOK1 cells assessed as decrease in cell viability after 24 hrs by MTT assay; assay type: toxicity, cell-based, Cricetulus griseus; details: Chinese hamster, CHO-K1 cells
Procedure, shortened: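 CHO-k1 cells grown in phenol-red-free DMEM/F-12 with 10% FBS, seeded at 20,000 cells/well and allowed to attach overnight. Exposure was 24 h to 0.1–200 μM, with DMSO as vehicle control. MTT at 1 mg/mL for 3 h at 37 °C, formazan dissolved in DMSO, absorbance read at 570 nm. Data given as % OD of vehicle control; IC50 taken from dose–response curve fits.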

Cytochrome P450 3A4 [18] = target: T3, Cytochrome P450 3A4; assay: Drug level assessed as human recombinant CYP3A4-mediated compound formation treated with 4-(tert-Butyl)-N-(6-ethoxy-5-(2-methoxyphenoxy)-[2,2'-bipyrimidin]-4-yl)benzenesulfonamide at 5 uM in presence of NADPH after 30 mins by LC-MS/MS analysis; assay type: ADME; details: recombinant enzyme, 0.5 h; procedure, shortened: as §2
[19] = Drug level in human liver microsomes treated with 4-(tert-Butyl)-N-(6-ethoxy-5-(2-methoxyphenoxy)-[2,2'-bipyrimidin]-4-yl)benzenesulfonamide at 5 uM in presence of NADPH after 30 mins by LC-MS/MS analysis; assay type: ADME; details: 0.5 h; procedure, shortened: as §2
Cytochrome P450 2C9 [20] = target: T4, Cytochrome P450 2C9; assay: Drug level assessed as human recombinant CYP2C9-mediated compound formation treated with 4-(tert-Butyl)-N-(6-ethoxy-5-(2-methoxyphenoxy)-[2,2'-bipyrimidin]-4-yl)benzenesulfonamide at 5 uM in presence of NADPH after 30 mins by LC-MS/MS analysis; assay type: ADME; details: recombinant enzyme, 0.5 h; procedure, shortened: as §2

Compound: CCCC[C@@H](NC(=O)[C@@H](Cc1cn(C(=O)OC)c2ccccc12)NC(=O)[C@H](CC(C)(C)C)NC(=O)N1[C@H](C)CCC[C@@H]1C)C(=O)O
Kb [1]: 0.5 nM
IC50 [2]: 0.41 nM

Compound: CC(C)C[C@@H]1NC(=O)[C@@H](C(C)C)NC(=O)[C@@H]2CCCN2C(=O)[C@@H](CC(=O)O)NC(=O)[C@@H](Cc2c[nH]c3ccccc23)NC1=O [BQ-123] (cyclo(L[dW][dD]P[dV]))
IC50 (Endothelin-1 receptor): 0.62 nM

Compound: COc1ccccc1Oc1c(NS(=O)(=O)c2ccc(C(C)(C)C)cc2)nc(-c2ncccn2)nc1OCCO [BOSENTAN]
remaining at 0.5 h, 5 µM [7]: 91.6%
Stability (Cytochrome P450 3A4 [8]): 20.9%
Stability (Cytochrome P450 2C9 [9]): 75.8%
Drug metabolism [10]: Metabolite_Detected
Drug metabolism [11]: Metabolite_Detected
Drug metabolism [12]: Metabolite_Detected
Drug metabolism (Cytochrome P450 3A4 [13]): Metabolite_Detected
Drug metabolism (Cytochrome P450 3A4 [14]): Metabolite_Detected
Drug metabolism (Cytochrome P450 3A4 [15]): Metabolite_Detected
Drug metabolism (Cytochrome P450 2C9 [16]): Metabolite_Detected
Retention_time [6]: 5.1 min
Stability (Cytochrome P450 2D6): > 99%
IC50 at 24 h [17]: 196000 nM

More lines, now with the values ahead:

Drug metabolism (Cytochrome P450 3A4 [3]): Metabolite_Detected
Drug metabolism [4]: Metabolite_Detected
Drug metabolism (Cytochrome P450 2C9 [5]): Metabolite_Detected
Retention_time [6]: 3.79 min
Compound: COc1ccccc1Oc1c(NS(=O)(=O)c2ccc(C(C)(C)CO)cc2)nc(-c2ncccn2)nc1OCCO

Drug metabolism (Cytochrome P450 3A4 [18]): Metabolite_Detected
Drug metabolism [19]: Metabolite_Detected
Drug metabolism (Cytochrome P450 2C9 [20]): Metabolite_Detected
Retention_time [6]: 4.99 min
Compound: CCOc1nc(-c2ncccn2)nc(NS(=O)(=O)c2ccc(C(C)(C)CO)cc2)c1Oc1ccccc1OC
